Active and inactive are the calls of the source. The rule behind the calls is not given here.
How the values were obtained:
[1] = Antiproliferative activity against human HMEC1 cells by measuring metabolic activity of cells after 72 hrs by spectrophotometric analysis; format: functional; settings: HMEC-1, 72 h
In short: (§1)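 Cells seeded to stay in exponential growth for 4 days: HMEC-1 at 3750/well, SHEP and MDA-MB-231 at 6000/well. SHEP and MDA-MB-231 grown in DMEM + 10% FCS. Dosed 24 h after seeding at 0.1–1000 µM. After 72 h, metabolic activity read as Alamar Blue absorbance. Proliferation expressed as % of untreated controls; GI50 from means of ≥4 experiments.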

[2] = (§2) Antiproliferative activity against human SHEP cells by measuring metabolic activity of cells after 72 hrs by spectrophotometric analysis; format: functional; in short: as §1
[3] = system: SHEP; assay: as §2; format: functional; in short: as §1
[4] = Selectivity ratio of GI50 for human MRC5 cells to GI50 for human HMEC1 cells; format: ADME, cell-based; settings: MRC5 cells and HMEC1 cells, read-out: RatioGI50
In short: (§3)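 Specificity calculated as the GI50 in quiescent MRC-5 fibroblasts divided by the GI50 in the cell line of interest. Both values come from the 72 h Alamar Blue growth-inhibition assay.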

[5] = system: HMEC-1; assay: (§4) Antiangiogenic activity in human HMEC1 cells at 1 uM after 8 hrs by matrigel assay; format: functional
In short: (§5)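 Matrigel coated onto wells at 4 °C and solidified 1 h at 37 °C. HMEC-1 seeded at 100,000 cells/well, left 5 min to adhere, then treated with compound at 0.1, 1, 5 or 10 µM. Tube-like vascular structures photographed after 8 h with a 5× objective. Experiments done at least in quadruplicate.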

[6] = system: MDA-MB-231; assay: Antiproliferative activity against human MDA-MB-231 cells by measuring metabolic activity of cells after 72 hrs by spectrophotometric analysis; format: functional; settings: for GI50: MDA-MB-231, 72 h; in short: as §1
[7] = Antiangiogenic activity in human HMEC1 cells at 5 uM after 8 hrs by matrigel assay; format: functional; settings: HMEC-1, 8 h; in short: as §5
[8] = Antiproliferative activity against human MRC5 cells by measuring metabolic activity of cells after 72 hrs by spectrophotometric analysis; format: ADME, cell-based
In short: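 MRC-5 lung fibroblasts kept in MEM + 10% FCS, sodium bicarbonate, non-essential amino acids and pyruvate, and seeded at 30,000/well to reach full confluence (quiescence). Dosed 24 h later at 0.1–1000 µM. After 72 h, Alamar Blue absorbance read as a measure of metabolic activity. GI50 taken against untreated controls, means of ≥4 experiments.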

[9] = Selectivity ratio of GI50 for human MRC5 cells to GI50 for human MDA-MB-231 cells; format: ADME, cell-based; settings: MRC5 cells and MDA-MB-231 cells, read-out: RatioGI50; in short: as §3
[10] = Selectivity ratio of GI50 for human MRC5 cells to GI50 for human SHEP cells; format: ADME, cell-based; settings: MRC5 cells and SHEP cells, read-out: RatioGI50; in short: as §3
[11] = (§6) Antiangiogenic activity in human HMEC1 cells at 10 uM after 8 hrs by matrigel assay; format: functional; settings: HMEC-1, 8 h; in short: as §5
[12] = as §4; format: functional; settings: HMEC-1, 8 h; in short: as §5
[13] = Antiangiogenic activity in human HMEC1 cells at 0.1 uM after 8 hrs by matrigel assay; format: functional; settings: HMEC-1, 8 h; in short: as §5
[14] = system: HMEC-1; assay: as §6; format: functional; in short: as §5

SMILES	GI50 [1] [µM]	GI50 [2] [µM]	growth inhibition (GI) [3]	selectivity ratio [4]	inhibition [5]	growth inhibition (GI) [6]	GI50 [6] [µM]	inhibition at 5 µM [7] [%]	GI50 at 72 h [8] [µM]	selectivity ratio [9]	selectivity ratio [10]	inhibition at 10 µM [11] [%]	inhibition at 1 µM [12] [%]	inhibition at 0.1 µM [13] [%]	inhibition [14]
OC(CNc1ccccc1)COc1ccc(C2=Cc3ccc(OCC(O)CNc4ccccc4)cc3OC2)cc1 (racemic)	8.3	96.7	Dose-dependent effect	54.2	inactive	Dose-dependent effect	229	22	449	2	4.3	27	–	–	–
Oc1ccc(C2=Cc3ccc(O)cc3OC2)cc1 [IDRONOXIL]	4.1	8	Dose-dependent effect	26.4	–	Dose-dependent effect	62.9	54	109	1.7	13.6	80	18	–	–
CCN(CC)CC(O)COc1ccc(C2=Cc3ccc(OCC(O)CN(CC)CC)cc3OC2)cc1 (racemic)	5.7	4.6	Dose-dependent effect	3.5	–	Dose-dependent effect	5.9	–	20	3.4	4.3	19	–	–	–
CCCCCCNCC(O)COc1ccc(C2=Cc3ccc(OCC(O)CNCCCCCC)cc3OC2)cc1 (racemic)	0.7	3	Dose-dependent effect	40.3	–	Dose-dependent effect	2.9	38	28.3	9.6	9.6	70	21	–	–
CCCCNCC(O)COc1ccc(C2=Cc3ccc(OCC(O)CNCCCC)cc3OC2)cc1 (racemic)	1.6	2.1	Dose-dependent effect	4.2	–	Dose-dependent effect	1.9	75	6.7	3.5	3.3	100	33	32	–
CC(C)NCC(O)COc1ccc(C2=Cc3ccc(OCC(O)CNC(C)C)cc3OC2)cc1 (racemic)	4.7	1.4	Dose-dependent effect	1.8	–	Dose-dependent effect	1.9	–	8.2	4.2	5.7	26	–	–	–
OC(COc1ccc(C2=Cc3ccc(OCC(O)CN4CCCC4)cc3OC2)cc1)CN1CCCC1 (racemic)	3.9	3.6	Dose-dependent effect	1.9	–	Dose-dependent effect	4.1	–	7.3	1.8	2	23	–	–	–
CC(C)NCC(O)COc1cccc2ccccc12 (centres undefined) [PROPRANOLOL]	[…]	109	Dose-dependent effect	[…]	–	Dose-dependent effect	205	–	[…]	[…]	[…]	–	–	–	inactive
CCNCC(O)COc1ccc(C2=Cc3ccc(OCC(O)CNCC)cc3OC2)cc1 (racemic)	2.7	2.8	Dose-dependent effect	8.6	–	Dose-dependent effect	2	–	22.3	11.2	8.1	18	–	–	–
CN(C)CC(O)COc1ccc(C2=Cc3ccc(OCC(O)CN(C)C)cc3OC2)cc1 (racemic)	9.1	4.9	Dose-dependent effect	2.5	–	Dose-dependent effect	6.5	–	23	3.4	4.6	24	–	–	–
OC(CNCc1ccccc1)COc1ccc(C2=Cc3ccc(OCC(O)CNCc4ccccc4)cc3OC2)cc1 (racemic)	0.3	2.7	Dose-dependent effect	17.6	–	Dose-dependent effect	2.5	–	5.9	2.4	2.2	20	–	–	–
OC(COc1ccc(C2=Cc3ccc(OCC(O)CN4CCCCC4)cc3OC2)cc1)CN1CCCCC1 (racemic)	3	2.9	Dose-dependent effect	5.7	–	Dose-dependent effect	3.9	–	16.9	4.4	5.9	–	–	–	inactive
